Assay outcomes deposited in PubChem BioAssay by several laboratories.
In the library only some 3.1% were active in any assay of this set; here they are far more common.
aDG glyco act – alpha-DG glycosylation activation; Pro5-aDG cells, alpha-DG glycosylation AlphaScreen (IIH6); 0% Pro5, 100% B10-LARGE cell signal; activation, % at 10 µM; actives 0.22% (n = 360,000); AID 624168;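 active means activation of at least 8% versus controls, or a plate z-score of at least 8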;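 further: Pro5 are CHO cells carrying HIG-tagged alpha-DG that lacks glycosylation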
Lipid droplet – hepatic lipid droplet formation modulation; AML12 mouse hepatocytes, oleate lipid droplets, BODIPY imaging; inhibition, % at 6.5 µM; actives 0.4% (n = 240,000);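 active means lipid droplet intensity inhibited by at least 50%, with more than 500 cells counted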
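Material – AML12 mouse liver cells · Also added – oleate loading, 100 µM · Compound dosing – 6.5 µM single-point dosing · Times – overnight treatment with compound plus oleate · Measured by – fluorescence imaging, 20x objective, two fields per well · Read-out – percent inhibition of filter-corrected integrated lipid droplet intensity per well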
MPTP block – permeability transition pore inhibition. isolated mouse mitochondria, Ca2+ swelling absorbance, 30 min. inhibition, % at 10 µM. actives 1.4% (n = 360,000). AID 602449;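 active means inhibition of 50% or more, scaled per plate between neutral and stimulator controls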;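 further: 0% = DMSO wells given calcium and 100% = 1 mM EGTA wells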
ADAM10 inh – ADAM10 inhibition, QFRET primary screen; inhibition, % at 7 µM; recombinant ADAM10, EDANS/DABCYL FRET peptide cleavage, 3 h; actives 0.62% (n = 370,000); AID 720582;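 active means inhibition above a per-campaign cutoff equal to the mean of compounds falling between control-based bounds plus 3 SD, cut at about 20% in these data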;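 further: 0% = DMSO wells while the 100% control is not disclosed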
ADAM17 inh – inhibitors of human ADAM17. actives 0.83% (n = 370,000). inhibition, % at 6.95 µM. P78536. recombinant ADAM17, EDANS/DABCYL FRET peptide cleavage;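 active means inhibition above the mean of compounds lying between control limits plus 3 SD, set per campaign, cut at about 8.5% in these data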;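 further: 0% = DMSO-only wells as the low control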
Target sequence (P78536 215-824 limits assumed): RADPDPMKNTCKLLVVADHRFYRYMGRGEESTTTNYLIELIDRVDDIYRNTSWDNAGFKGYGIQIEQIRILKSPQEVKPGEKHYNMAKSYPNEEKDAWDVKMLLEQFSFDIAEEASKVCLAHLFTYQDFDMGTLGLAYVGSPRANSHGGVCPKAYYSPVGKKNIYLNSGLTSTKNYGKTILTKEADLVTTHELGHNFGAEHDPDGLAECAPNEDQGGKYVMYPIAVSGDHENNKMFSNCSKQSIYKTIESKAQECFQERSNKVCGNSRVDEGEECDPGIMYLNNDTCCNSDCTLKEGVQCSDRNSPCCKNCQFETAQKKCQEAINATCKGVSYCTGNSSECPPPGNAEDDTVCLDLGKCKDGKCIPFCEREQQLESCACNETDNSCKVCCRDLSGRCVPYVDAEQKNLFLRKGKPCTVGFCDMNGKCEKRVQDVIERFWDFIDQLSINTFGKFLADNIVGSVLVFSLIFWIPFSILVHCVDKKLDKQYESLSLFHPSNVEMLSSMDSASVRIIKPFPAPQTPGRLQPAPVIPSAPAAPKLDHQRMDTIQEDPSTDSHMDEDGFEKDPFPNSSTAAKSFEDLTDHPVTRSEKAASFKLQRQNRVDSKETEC
V-ATPase pH – regulators of yeast V-ATPase proton transport. S. cerevisiae, pHLuorin cytosolic pH fluorescence. response, % at 10 µM. actives 0.37% (n = 350,000); in the data active means response mostly above about 7.3%, no sharp cut-off; inactive means mostly below about 5.4%; further: actives read high
aDG glyco conf – confirmation of alpha dystroglycan glycosylation activators; shares compounds with aDG glyco act; Pro5-aDG cells, alpha-DG glycosylation, IIH6 AlphaLISA; scaled to LARGE-overexpressing B10 cells as 100%; activation, % at 10 µM (by protocol); actives 17% (n = 600);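 active means activation of at least 7% in one or more replicates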;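 further: cells exposed to compound for two days before detection; 0% = DMSO-treated Pro5 cells and 100% = DMSO-treated B10-LARGE cells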
* hit, by the source's call; nt = not tested or not shown.

SMILES	aDG glyco act	Lipid droplet	MPTP block	ADAM10 inh	ADAM17 inh	V-ATPase pH	aDG glyco conf
COc1ccc2c(Cl)c(-c3nnc(SCC(=O)c4ccccc4)n3C)sc2c1	4.3*	-5.1	14.5	-2.0	-1.1	-2.1	0.7
CC(C)(C)OC(=O)N(CCc1ccccc1)Cc1ccccc1OCc1ccc(NC(=O)C2CCC2)cc1	-0.1	nt	0.8	-2.7	-1.3	-1.2	nt
CCc1cc(CNC(=O)c2ccc3nc(Cc4ccc(OC)c(OC)c4)oc3c2)on1	8.2*	0.1	-0.7	-11.7	-9.0	1.0	2.4
COc1cc(CC2COC(=O)C2Cc2ccc(O)c(OC)c2)ccc1O (stereo unspecified)	nt	nt	nt	-0.4	-1.9	nt	nt
Cc1ccc(N(CC(=O)Nc2cc(C)cc(C)c2)S(=O)(=O)c2c(C)noc2C)cc1	7.6*	-32.2	2.1	11.7	3.3	0.1	0.6
CCn1c(SCC(=O)NC2(C#N)CCCCC2)nc2ccccc2c1=O	4.0*	nt	-1.4	-7.0	1.1	6.2	-0.3
CC(=O)c1ccc(Sc2ccccc2N)c([N+](=O)[O-])c1	-0.2	0.3	0.9	-98.8	-70.8	-4.7	nt
CC(C)NC(=O)[C@]1(C#N)CC(=O)N(C)[C@@H]1c1ccccc1	nt	nt	nt	1.5	1.9	nt	nt
Cc1ccc2ccc3cccnc3c2n1	3.6*	nt	0.7	-2.2	-4.3	-1.8	4.7*
O=C(c1ccccc1OC(F)F)N1CCN(S(=O)(=O)c2ccc3c(c2)OCCCO3)CC1	13.5*	nt	0.6	0.6	-0.8	0.3	-0.5
CC(C)C[C@H](NC(=O)c1nc[nH]c1C(=O)N[C@@H](CCCCNC(=O)OC(C)(C)C)C(=O)OC(C)(C)C)C(=O)OCc1ccccc1	1.2	-2.3	-1.2	11.0	2.8	-1.3	nt
CC(C)N1CCN(c2ccc(OCC3COC(Cn4cncn4)(c4ccc(Cl)cc4Cl)O3)cc2)CC1 (stereo unspecified)	20.6*	nt	-0.1	11.3	8.1	-6.8	9.9*
Cc1nc2cc(NC(=O)c3ccc([N+](=O)[O-])s3)ccc2s1	10.7*	-19.3	-0.6	1.8	-0.7	-1.3	5.1*
CC(=O)Oc1c(Cl)cc(N(C(C)=O)S(=O)(=O)c2ccccc2)c2ccccc12	3.1*	nt	2.9	6.1	-0.8	-59.2	5.6*
CCCCc1ccc(NC(=O)C(=O)NCCN2CCN(Cc3ccc([N+](=O)[O-])cc3)CC2)cc1	6.6*	3.7	31.0	-5.5	-2.1	-1.4	0.1
O=C(CN1C(=O)c2ccc(Br)cc2C1=O)NCC1CCCO1 (stereo unspecified)	5.5*	1.2	-0.9	-4.0	0.0	2.8	0.6
C#CCNC(=O)c1cnn(-c2ccccc2)c1N	nt	nt	nt	-8.3	-1.5	nt	nt
O=C(CN1CCN(S(=O)(=O)c2ccc(F)cc2)CC1)Nc1ccc(Cl)c(C(F)(F)F)c1	5.4*	nt	2.0	12.5	7.6	3.0	1.3
COc1ccc(/C(CC2(O)C(=O)Nc3ccccc32)=N\O)cc1 (stereo unspecified)	6.6*	9.2	0.7	1.7	-8.0	2.6	0.7
COC(=O)[C@@]1(Cc2ccc(F)cc2)[C@H]2c3cc(C(=O)N4CCCC4)n(CCSCCO)c3C[C@H]2CN1C(=O)c1ccccc1	5.6*	nt	-1.7	-18.4	-7.7	nt	-0.2
COc1ccc(/C=C(\C#N)c2nc3ccc(C)cc3[nH]2)cc1Oc1ccc(C(F)(F)F)cc1[N+](=O)[O-]	-0.3	nt	43.4	-2.6	-4.1	-0.6	nt
CCCCNC(=O)C[C@H]1C(=O)N(Cc2ccc(OC)cc2)C2=CCCCC[C@@]21C(=O)OC	nt	nt	nt	5.1	0.7	nt	nt
Cc1ccc(CS(=O)Cc2ccc(C(=O)NCc3cccs3)o2)cc1 (stereo unspecified)	6.1*	-25.7	-0.7	-9.3	-0.9	-1.0	0.0
COc1ccc(OC)c(S(=O)(=O)N2CCCC(c3noc(-c4ccc(C)cc4)n3)C2)c1 (stereo unspecified)	nt	nt	nt	2.3	-0.1	nt	nt
CCn1cc(C(=O)N2CCCC(C(=O)c3ccc4ccccc4c3)C2)cn1 (stereo unspecified)	5.5*	-3.7	0.4	-70.9	-27.7	-0.1	-0.8
SMILES	aDG glyco act	Lipid droplet	MPTP block	ADAM10 inh	ADAM17 inh	V-ATPase pH	aDG glyco conf
COC(=O)C1CN(Cc2ccc(OC)cc2)CCS(=O)(=O)N1Cc1ccccc1 (stereo unspecified)	nt	nt	nt	-4.0	-3.6	nt	nt
Cc1ccc(S(=O)(=O)N2CCOCC2)cc1C(=O)NC1CCCCC1	50.0*	nt	0.2	-2.8	-2.1	4.5	-0.8
C[C@@H]1NC(=O)[C@H]2C[C@@]3(c4ccccc4)c4ccccc4N[C@H]3N2C1=O	nt	nt	nt	-0.8	-2.3	nt	nt
COc1ccc2c(c1)Sc1ccc(Cl)cc1N2	nt	nt	nt	-17.8	-4.8	nt	nt
N#Cc1ccsc1NC(=O)c1ccc2ncsc2c1	14.6*	nt	0.5	-21.2	-2.4	2.7	5.5*
CCn1c(SCC(=O)NCc2ccccc2)nc2ccccc2c1=O	0.0	nt	0.1	-6.4	-2.6	1.3	nt
CC(NC(=O)CSc1n[nH]c(N)n1)c1ccccc1 (stereo unspecified)	-0.1	0.7	-1.0	5.9	1.1	-2.7	nt
Cc1cccc(NC(=S)N(CCCN2CCCC2)Cc2cccn2Cc2ccc(Cl)cc2)c1	2.8*	5.8	3.3	0.9	-2.1	0.8	10.9*
COc1ccc(S(=O)(=O)N(C(C)=O)c2ccc(OC(C)=O)c3ccccc23)cc1[N+](=O)[O-]	10.8*	6.0	3.3	3.3	3.4	-1.2	2.1
CC(C)C(NS(=O)(=O)c1cccc2nsnc12)C(=O)NC1CCCCC1 (stereo unspecified)	0.1	-0.7	-1.9	-3.2	-1.7	1.8	nt
CC1(NC(=O)c2ccc(C#Cc3cccc(F)c3)cn2)COC1	nt	nt	nt	-100.4	-27.9	nt	nt
COc1cc(NC(=O)c2cc3c(C)nc4ccccc4c3o2)cc(OC)c1OC	-0.4	nt	-1.6	-3.2	2.7	-1.2	nt
Cc1nc(SCC(=O)Nc2cc(C(N)=O)cc(C(N)=O)c2)c2c(C)c(C)sc2n1	9.0*	37.8	0.7	-16.9	-5.7	1.3	13.2*
Clc1ccccc1Nc1nc(NCc2ccccc2)nc2ccsc12	6.4*	nt	9.8	-208.0	-63.2	nt	-0.4
CC(=O)CC[C@H]1CC[C@]2(CCCN(C(=O)C3CCCC3)C2)O1	nt	nt	nt	-5.9	-3.4	nt	nt
COc1ccc(Cn2ccc3ccc(-c4ccc5ccn(C(=O)c6ccccc6OC)c5c4)cc32)cc1	nt	nt	nt	-20.0	-0.3	nt	nt
CC(=O)Oc1ccc(N(C(C)=O)S(=O)(=O)c2ccc(C)cc2C)c2ccccc12	4.9*	0.5	2.2	10.7	6.6	2.2	2.6
CCOc1cc(CCNC(=O)c2cc(-c3ccccc3)c(N3CCOCC3)s2)ccc1OC	nt	nt	nt	-17.2	-8.7	nt	nt
O=C(Nc1ccc(F)c(F)c1)c1ccc(F)c(S(=O)(=O)N2CCC3(CC2)OCCO3)c1	10.3*	3.9	-1.9	-0.4	0.9	1.5	0.2
CC/C(=N\NC(=S)Nc1cc(C)ccc1C)c1ccc(OC(F)F)cc1	5.7*	-28.2	3.9	-4.6	-0.9	-2.6	-0.3
CCCCN(CC)CCCNC(=O)c1cn(CC)c2ccc(S(=O)(=O)N3CCc4ccccc4C3)cc2c1=O	8.5*	8.2	-3.3	-4.3	-0.4	-2.0	2.4
COc1ccc(Cn2ccc3ccc(-c4ccc5ccn(Cc6ccccc6)c5c4)cc32)cc1	nt	nt	nt	-64.3	-24.1	nt	nt
